We go through three molecules from ChEMBL document CHEMBL1629683, “HIV-1 protease codon 36 polymorphisms and differential development of resistance to nelfinavir, lopinavir, and atazanavir in different HIV-1 subtypes” (Antimicrob Agents Chemother, 2010).

One may read the pEC50 as −log10 of the EC50, conventionally taken in molar units.

pEC50: −log10 of the molar value. Activity calls are given as the source filed them. The rule behind the calls is not given here.

Experiment [1] relates to Human immunodeficiency virus 1. The experiment can be described thus: Antiviral activity against HIV1 subtype B harboring protease polymorphism at M36 position M46I, I50L, N88S mutant gene infected in human cord blood mononuclear cells assessed as inhibition of viral replication […]. In kind it is functional, organism-based. The settings on record: Human immunodeficiency virus 1, subtype B. A digest of the protocol:
(§1)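 Cord blood mononuclear cells were PHA-stimulated for 72 h in RPMI 1640 with 10% FBS and IL-2. Cells were infected for 2 h with week-0 clonal virus or PI-selected virus (weeks 25 and 35 of selection). They were plated at 5 × 10⁵ cells/well with PI at 0.04 nM to 10 μM. Drug-containing medium was replenished on day 3, supernatant RT activity was read on day 7, and EC₅₀ was derived.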

The subject of experiment [2] is Human immunodeficiency virus 1. The experiment can be described thus: Antiviral activity against HIV1 subtype C harboring protease L23I, M46I/M, L89T mutant gene and polymorphism at M36 position infected in human cord blood mononuclear cells assessed as inhibition of viral replication […]. In kind it is functional, organism-based. The conditions noted are these: Human immunodeficiency virus 1, subtype C. A digest of the protocol:
as §1

Experiment [3] has as its system Human immunodeficiency virus 1. The experiment is described as follows: Antiviral activity against HIV1 subtype C harboring protease E35G mutant gene and polymorphism at I36 position infected in human cord blood mononuclear cells assessed as inhibition of viral replication […]. The experiment is classed as functional, organism-based. The conditions noted are these: Human immunodeficiency virus 1, subtype C. A digest of the protocol:
as §1

Experiment [4] has as its system Human immunodeficiency virus 1. The experiment can be described thus: Antiviral activity against HIV1 subtype CRF02_AG harboring protease polymorphism at M36 position and I50FILV, A71V mutant gene infected in human cord blood mononuclear cells assessed as inhibition of viral replication […]. In kind it is functional, organism-based. The settings on record: Human immunodeficiency virus 1, subtype CRF02_AG. The essentials:
as §1

The subject of experiment [5] is Human immunodeficiency virus 1. The experiment can be described thus: Antiviral activity against HIV1 subtype B harboring protease polymorphism at I36 position and M46I, I50L, N88S mutant gene infected in human cord blood mononuclear cells assessed as inhibition of viral replication […]. The conditions noted are these: Human immunodeficiency virus 1, subtype B. In kind it is functional, organism-based. The essentials: as §1

For experiment [6], the system named is Human immunodeficiency virus 1. The experiment can be described thus: Antiviral activity against HIV1 subtype CRF02_AG harboring protease polymorphism at I36 position and I50FILV, A71V mutant gene infected in human cord blood mononuclear cells assessed as inhibition of viral replication […]. The experiment is classed as functional, organism-based. The settings on record: Human immunodeficiency virus 1, subtype CRF02_AG. The essentials: as §1

Experiment [7] has as its system Human immunodeficiency virus 1. The experiment can be described thus: Antiviral activity against HIV1 subtype B harboring protease polymorphism at M36 position and L10F, V82A mutant gene infected in human cord blood mononuclear cells assessed as inhibition of viral replication after 48 hrs by luciferase reporter gene assay. In kind it is functional, organism-based. The settings on record: Human immunodeficiency virus 1, subtype B.

Experiment [8] relates to Human immunodeficiency virus 1. The experiment can be described thus: Antiviral activity against HIV1 subtype C harboring protease L10R, M46I, I54V, V82S mutant gene and polymorphism at M36 position infected in human cord blood mononuclear cells assessed as inhibition of viral replication […]. The experiment is classed as functional, organism-based. The conditions noted are these: Human immunodeficiency virus 1, subtype C. A digest of the protocol:
as §1

Experiment [9] deals with Human immunodeficiency virus 1. The experiment is described as follows: Antiviral activity against HIV1 subtype C harboring protease L32I, M46I/M, L76V mutant gene and polymorphism at I36 position infected in human cord blood mononuclear cells assessed as inhibition of viral replication after 48 hrs by luciferase reporter gene assay. In kind it is functional, organism-based. The conditions noted are these: Human immunodeficiency virus 1, subtype C. (In a reporter assay the amount or activity of a reporter protein is the signal.)

Experiment [10] has as its system Human immunodeficiency virus 1. The experiment can be described thus: Antiviral activity against HIV1 subtype CRF02_AG harboring protease L76V, M46I, I84V mutant gene and polymorphism at M36 position infected in human cord blood mononuclear cells assessed as inhibition of viral replication […]. The conditions noted are these: Human immunodeficiency virus 1, subtype CRF02_AG. In kind it is functional, organism-based. The essentials:
as §1

Experiment [11] concerns Human immunodeficiency virus 1. The experiment can be described thus: Selectivity ratio of EC50 for HIV1 subtype C harboring protease L10R, M46I, I54V, V82S mutant gene and polymorphism at M36 position to EC50 for wild type HIV1 subtype C. In kind it is functional.
For experiment [12], the system named is Human immunodeficiency virus 1. The experiment can be described thus: Selectivity ratio of EC50 for HIV1 subtype C harboring protease L32I, M46I/M, L76V mutant gene and polymorphism at I36 position to EC50 for wild type HIV1 subtype C. In kind it is functional.
Experiment [13] relates to Human immunodeficiency virus 1. The experiment is described as follows: Selectivity ratio of EC50 for HIV1 subtype CRF02_AG harboring protease L76V, M46I, I84V mutant gene and polymorphism at M36 position to EC50 for wild type HIV1 subtype CRF02_AG. The experiment is classed as functional.
Experiment [14] relates to Human immunodeficiency virus 1. The experiment is described as follows: Selectivity ratio of EC50 for HIV1 subtype CRF02_AG harboring protease M46, I47A, I84V mutant gene and polymorphism at I36 position to EC50 for wild type HIV1 subtype CRF02_AG. The experiment is classed as functional.
For experiment [15], the system named is Human immunodeficiency virus 1. The experiment can be described thus: Antiviral activity against HIV1 subtype CRF02_AG harboring protease M46, I47A, I84V mutant gene and polymorphism at I36 position infected in human cord blood mononuclear cells assessed as inhibition of viral replication on day 7 by RT activity assay. The settings on record: Human immunodeficiency virus 1, subtype CRF02_AG, 7 days.

Experiment [16] deals with Human immunodeficiency virus 1. The experiment can be described thus: Antiviral activity against HIV1 subtype B harboring protease D30N, M46I, A71T and V77I mutant gene and polymorphism at M36 position of protease infected in human cord blood mononuclear cells assessed as inhibition of viral replication […]. In kind it is functional, organism-based. The settings on record: Human immunodeficiency virus 1, subtype B. The essentials: as §1

For experiment [17], the system named is Human immunodeficiency virus 1. The experiment is described as follows: Antiviral activity against wild type HIV1 subtype B infected in human cord blood mononuclear cells assessed as inhibition of viral replication after 48 hrs by luciferase reporter gene assay. In kind it is functional, organism-based. The conditions noted are these: Human immunodeficiency virus 1, subtype B.

In experiment [18] the test system is Human immunodeficiency virus 1. The experiment can be described thus: Antiviral activity against HIV1 subtype B harboring protease D30N, L33I, M46I, N88D mutant gene and polymorphism at I36 position infected in human cord blood mononuclear cells assessed as inhibition of viral replication […] by […]. In kind it is functional, organism-based. The settings on record: Human immunodeficiency virus 1, subtype B. A digest of the protocol:
as §1

In experiment [19] the test system is Human immunodeficiency virus 1. The experiment is described as follows: Antiviral activity against wild type HIV1 subtype C infected in human cord blood mononuclear cells assessed as inhibition of viral replication after 48 hrs by luciferase reporter gene assay. In kind it is functional, organism-based. The settings on record: Human immunodeficiency virus 1, subtype C.

Experiment [20] deals with Human immunodeficiency virus 1. The experiment is described as follows: Antiviral activity against HIV1 subtype C harboring protease L23I, M46I, L89T mutant gene and polymorphism at M36 position infected in human cord blood mononuclear cells assessed as inhibition of viral replication […]. In kind it is functional, organism-based. The settings on record: Human immunodeficiency virus 1, subtype C. The essentials:
as §1

Experiment [21] relates to Human immunodeficiency virus 1. The experiment can be described thus: Antiviral activity against HIV1 subtype C harboring protease D30N, E35G, I85V, L90M mutant gene and polymorphism at I36 position infected in human cord blood mononuclear cells assessed as inhibition of viral replication […]. The conditions noted are these: Human immunodeficiency virus 1, subtype C. In kind it is functional, organism-based. A digest of the protocol:
as §1

Experiment [22] relates to Human immunodeficiency virus 1. The experiment is described as follows: Selectivity ratio of EC50 for HIV1 subtype B harboring protease polymorphism at M36 position infected in human cord blood mononuclear cells to EC50 for HIV1 subtype B harboring protease polymorphism at I36 position infected in human cord blood mononuclear cells. In kind it is functional.
Experiment [23] concerns Human immunodeficiency virus 1. The experiment is described as follows: Antiviral activity against wild type HIV1 subtype CRF02_AG infected in human cord blood mononuclear cells assessed as inhibition of viral replication after 48 hrs by luciferase reporter gene assay. In kind it is functional, organism-based. The conditions noted are these: Human immunodeficiency virus 1, subtype CRF02_AG.

The subject of experiment [24] is Human immunodeficiency virus 1. The experiment is described as follows: Antiviral activity against HIV1 subtype CRF02_AG harboring protease L33I, M46I, A71T mutant gene and polymorphism at M36 position infected in human cord blood mononuclear cells assessed as inhibition of viral replication […]. The experiment is classed as functional, organism-based. The conditions noted are these: Human immunodeficiency virus 1, subtype CRF02_AG. The essentials:
as §1

The subject of experiment [25] is Human immunodeficiency virus 1. The experiment can be described thus: Antiviral activity against HIV1 subtype B harboring protease polymorphism at M36 position infected in human TZM-bl cells assessed as inhibition of viral replication after 48 hrs by luciferase reporter gene assay. In kind it is functional, organism-based. A digest of the protocol:
(§2)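 TZM-bl cells (10⁴/well) in DMEM with 10% FBS were infected with the week-0 or week-35 polymorphic variant. After 48 h, cells were PBS-rinsed and lysed, and luciferase activity was read as relative light units. Results are means of three independent experiments run in duplicate.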

The test system of experiment [26] is Human immunodeficiency virus 1. The experiment is described as follows: Antiviral activity against HIV1 subtype B harboring protease polymorphism at I36 position infected in human TZM-bl cells assessed as inhibition of viral replication after 48 hrs by luciferase reporter gene assay. The experiment is classed as functional, organism-based. A digest of the protocol:
as §2

The test system of experiment [27] is Human immunodeficiency virus 1. The experiment can be described thus: Antiviral activity against HIV1 subtype CRF02_AG harboring protease polymorphism at I36 position infected in human TZM-bl cells assessed as inhibition of viral replication after 48 hrs by luciferase reporter gene assay. In kind it is functional, organism-based. A digest of the protocol: as §2

Experiment [28] concerns Human immunodeficiency virus 1. The experiment can be described thus: Selectivity ratio of EC50 for HIV1 subtype C harboring protease polymorphism at I36 position to EC50 for wild type HIV1 subtype C. In kind it is functional.
The subject of experiment [29] is Human immunodeficiency virus 1. The experiment can be described thus: Selectivity ratio of EC50 for HIV1 subtype B harboring protease D30N, M46I, A71T and V77I mutant gene and polymorphism at M36 position to EC50 for wild type HIV1 subtype B. In kind it is functional.
In experiment [30] the test system is Human immunodeficiency virus 1. The experiment can be described thus: Selectivity ratio of EC50 for HIV1 subtype CRF02_AG harboring protease L33I, M46I, A71T mutant gene and polymorphism at M36 position to EC50 for wild type HIV1 subtype CRF02_AG. The experiment is classed as functional.
Experiment [31] deals with Human immunodeficiency virus 1. The experiment is described as follows: Selectivity ratio of EC50 for HIV1 subtype CRF02_AG harboring protease polymorphism at I36 position and M46 mutant gene to EC50 for wild type HIV1 subtype CRF02_AG. In kind it is functional.
In experiment [32] the test system is Human immunodeficiency virus 1. The experiment is described as follows: Selectivity ratio of EC50 for HIV1 subtype C harboring protease L23I, M46I, L89T and polymorphism at M36 position to EC50 for wild type HIV1 subtype C M36.
The test system of experiment [33] is Human immunodeficiency virus 1. The experiment can be described thus: Antiviral activity against HIV1 subtype CRF02_AG harboring protease polymorphism at I36 position and M46 mutant gene infected in human cord blood mononuclear cells assessed as inhibition of viral replication on day 7 by RT activity assay. The settings on record: Human immunodeficiency virus 1, subtype CRF02_AG, 7 days.

Regarding `COC(=O)N[C@H](C(=O)N[C@@H](Cc1ccccc1)[C@@H](O)CN(Cc1ccc(-c2ccccn2)cc1)NC(=O)[C@@H](NC(=O)OC)C(C)(C)C)C(C)(C)C` [ATAZANAVIR], the pEC50 is 6.74 in experiment [1]; 7.06 in [2]; 8.43 in experiment [3]; 8.03 in [4]; 8.15 in experiment [5]; 7.73 in experiment [6].

For the molecule `Cc1cccc(C)c1OCC(=O)N[C@@H](Cc1ccccc1)[C@@H](O)C[C@H](Cc1ccccc1)NC(=O)[C@H](C(C)C)N1CCCNC1=O` [LOPINAVIR], the pEC50 in experiment [7] is 6.71; in experiment [8] it was 6.38; in [9], 6.80; in experiment [10] it was 6.87; in experiment [15], 5.83. Besides, the “Ratio EC50” value is on record as 190 in experiment [11], 46 in experiment [12], 22 in [13] and 101 in experiment [14].

As to `Cc1c(O)cccc1C(=O)N[C@@H](CSc1ccccc1)[C@H](O)CN1C[C@H]2CCCC[C@H]2C[C@H]1C(=O)NC(C)(C)C` [NELFINAVIR], the pEC50 was 5.94 in experiment [16]; 8.01 in [17]; 5.83 in experiment [18]; 8.78 in [19]; 6.57 in experiment [20]; 5.46 in experiment [21]. The results for the pEC50 in experiment [23], in [24] and in [33] were 8.24, 6.69 and 7.26, respectively. Further, the “Ratio EC50” value is on record as 2 in experiment [22]; 1158 in [28]; 70 in experiment [29]; 35 in [30]; 6 in experiment [31]; 163 in experiment [32]. Further, the result in experiment [25], in experiment [26] and in experiment [27] was Active.
